Sampled rows, rich in hits. Any-hit rate of the full collection: about 2.2%.
APP transl inh: inhibitors of APP translation via 5'UTR reporter, primary screen, APP 5'UTR luciferase, SH-SY5Y cells; SH-SY5Y APP 5'UTR-luciferase reporter, luminescence; inhibition, % at 2 µM; 190,000 compounds, 0.82% hits; AID 1285, 2008;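 active means inhibition above a set limit, derived from the sample mean plus 3 SD, cut at about 45% in these data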
MT stabilizer: microtubule stabilizers in HeLa cells, primary screen, imaging, high-content imaging. % tubulin-high responders, % at 10 µM. 200,000 compounds, 0.83% hits. HeLa tubulin immunostaining HCS, 24 h; share of cells brighter than vehicle mean+2SD;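 active means plate Z-score above 3 for both tubulin-high and condensed-nucleus cell shares, with cell loss under 80%, at 10 µM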;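 further: anti alpha tubulin signal scored within the nucleus-defined area of each cell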
IEC-6 cytotox: cytotoxicity in IEC-6 intestinal epithelial cells, primary screen, cytotoxicity control for KLF5 inhibitor project, cell-based, luminescence. 290,000 compounds, 0.78% hits. inhibition, % at 5 µM. IEC-6 cytotoxicity, luminescence viability. AID 1825, 2009; in the data active means inhibition above about 22%;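 further: 0% = plate median of test compound wells and 100% = cytotoxic reference compound wells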
BaF3 tox: parental Ba/F3 cell viability inhibition, counter-screen for JAK2V617F inhibitor project, murine pro-B, CellTiter-Glo luminescence. 220,000 compounds, 1.1% hits. CellTiter-Glo ATP luminescence. inhibition, % at 5.6 µM. AID 1486, 2009;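 active means inhibition above a per-campaign cutoff, the mean inhibition of all tested compounds plus 3 SD, cut at about 27% in these data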;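 further: 0% = DMSO wells and 100% = JAK Inhibitor I control wells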
Ba/F3 V617F tox: reduced viability of JAK2V617F-dependent Ba/F3 cells, primary screen, JAK2V617F inhibitor project, cell-based, Ba/F3 EpoR-JAK2V617F, luminescence. ATP luminescence. inhibition, % at 5.6 µM. 220,000 compounds, 1.1% hits;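 active means inhibition above the campaign mean plus 3 SD over all tested compounds, cut at about 24% in these data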;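 further: cytokine-independent growth of Ba/F3 cells driven by EpoR plus mutant JAK2; 0% = DMSO-treated cells and 100% = JAK inhibitor I control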
bCat nuc transl: modulators of beta-catenin nuclear translocation, primary screen, imaging, HeLa cells, immunofluorescence, high-content; nuclear translocation activity, % at 5 µM; 190,000 compounds, 0.3% hits;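 active means nuclear translocation activity above 50% at 5 µM, with a well cell count of 50 or more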;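 further: per-cell ratio of nuclear to cytoplasmic median beta-catenin stain intensity; plate controls were DMSO negative control for no effect and GSK-3 inhibitor IX positive control for full effect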
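Signal – beta-catenin immunofluorescence imaging with DAPI · Test system – human HeLa cell line · Dosing – 5 µM primary single dose, 0.1% DMSO, 0.02–20 µM confirmation series · Measure – % activation, nuclear-to-cytoplasmic median beta-catenin signal ratio per cell · Incubation – 24 h compound exposure at 37°C, 5% CO2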
The depositor's hits bear a star; . = no result given.

SMILES | APP transl inh | MT stabilizer | IEC-6 cytotox | BaF3 tox | Ba/F3 V617F tox | bCat nuc transl
CCSC1=NCCN1C(=O)C(C)(C)Oc1ccc(Cl)cc1 | -30 | 4 | 3 | -2 | 5 | 0
COc1ccc(CN(C)C(=O)c2cccc(Oc3ccccc3)c2)c(OC)c1OC | . | . | -2 | . | . | .
CC(CN1CCCCC1)OC(=O)c1ccccc1F (centres undefined) | . | . | -3 | . | . | .
O=C(OCc1ccccc1Cl)c1cc([N+](=O)[O-])ccc1N1CCOCC1 | . | . | 8 | . | . | .
Cc1cccc(-n2ncc3c(NCc4ccco4)ncnc32)c1 | -49 | 28* | 8 | 4 | -1 | 45
O=C(CC(c1ccccc1)c1ccccc1)Nc1ccc(Cl)cn1 | -14 | 53* | 5 | 4 | 0 | -4
N#C/C(=C(/O)CSc1ncn[nH]1)c1nc2ccccc2[nH]1 | 11 | 1 | 1 | 5 | 0 | 1
COc1ccc2c(c1)c1ccc3c(c1n2C)C(=O)C=CC3=O | . | . | 6 | 35* | 58* | 2
Cc1ccc(S(=O)(=O)NC2(C(F)(F)F)C(=O)Nc3c2c(=O)[nH]c(=O)n3-c2ccccc2)cc1 (centres undefined) | -2 | 3 | 10 | 3 | 3 | 0
O=c1cc(-c2ccccc2[N+](=O)[O-])oc2ccccc12 | -24 | 12* | 12 | 4 | 0 | 10
N=C1/C(=C\c2ccc(-c3cccc(C(=O)O)c3)o2)C(=O)N=C2SC=C(c3ccccc3)N12 | . | . | -10 | 0 | -1 | 1
CCCC(=O)n1nc(-c2ccc(C)cc2)nc1NCc1ccco1 | -64 | 2 | -1 | 1 | -1 | 2
O=C(NC(=S)NC1C2CC3CC(C2)CC1C3)c1ccccc1 (centres undefined) | . | . | 3 | . | . | .
CCOc1ccc(C2=CSC3=NCCN23)cc1 | . | . | -4 | . | . | .
COc1ccc(/C=C2/C(=O)OCc3cc(OC)c(OC)cc32)cc1 | 82* | 20* | 26* | 28* | 57* | 32
COc1ccccc1-c1nnc(NC(=O)c2ccc3c(c2)OCO3)s1 | 46* | 18 | 1 | 1 | -2 | -4
CCOCCCNC(=O)C(c1ccc(OC)cc1)N(Cc1cccs1)C(=O)c1ccccc1O (centres undefined) | -3 | 1 | -8 | 8 | 1 | -1
COc1ccc2c(c1)sc(=N)n2C | 6 | 4 | -1 | 69* | 58* | 0
Cc1cccc(Nc2nc(NCCCN3CCOCC3)nc(N)c2[N+](=O)[O-])c1 | 10 | 1 | -10 | 1 | -1 | .
Cc1cccc(C(=O)N/N=C/c2cc(Br)c(Br)o2)c1 | 1 | 11* | 0 | 4 | 0 | .
CN(C)S(=O)(=O)c1cccc(NC(=O)c2cc(-c3cccs3)nn2-c2cccc(Cl)c2)c1 | 4 | 13* | 0 | 5 | -1 | 30
CC1=CC(C)C(C[N+]2(C)CCCCC2)C(C)C1 (centres undefined) | 18 | 3 | -5 | 61* | 39* | 0
O=C(N/N=C/c1c(O)ccc2ccccc12)c1ccc(CO)nc1 | . | . | 4 | . | . | .
CCC(=O)N(CC)C1=C(O)c2ccccc2C(=O)C1=O | -5 | 2 | -2 | 5 | 1 | 0
CCOC(=O)c1[nH]c(C=O)c(C(=O)OCC)c1C | 91* | 5 | -4 | 3 | 4 | 2
SMILES | APP transl inh | MT stabilizer | IEC-6 cytotox | BaF3 tox | Ba/F3 V617F tox | bCat nuc transl
COc1cc2c(cc1OC)CN(C(=O)c1cc3ccccc3oc1=O)CC2 | 11 | 19* | 19 | 14 | 8 | 1
CCOc1ccc2[nH]c(=O)c(CN(Cc3ccccc3OC)C(=O)c3ccccc3)cc2c1 | 6 | 24* | -2 | 5 | -1 | -2
O=C(NC1CC1)C1CCCN1S(=O)(=O)c1ccc2ccccc2c1 (centres undefined) | -13 | 24* | 9 | 1 | 0 | 8
COc1cc(C(=O)c2c(C)c(CCC#N)n3ccccc23)cc(OC)c1OC | -30 | 20* | 4 | 11 | 2 | 61*
Cc1cccc(N(C(=O)c2snc(C(N)=O)c2N)C(C(=O)NCC2CCCO2)c2ccc3ncccc3c2)c1 (centres undefined) | . | . | 5 | . | . | .
COc1ccc(-c2cc(C(=O)NN)[nH]n2)cc1 | 84* | 3 | -1 | -1 | -3 | -1
CCc1nnc(NC(=O)CSc2nccn2-c2cccc(C)c2C)s1 | -2 | 19* | 2 | 1 | -2 | 0
COc1cc(SC)ccc1C(=O)OC(C)C(=O)Nc1ccc(NC(C)=O)cc1 (centres undefined) | . | . | 2 | . | . | .
Nc1c(Cl)ncnc1NCCc1ccc(O)cc1 | . | . | 6 | 29* | 5 | 0
CC(OC(=O)c1ccccc1Nc1ccc(SC(F)F)cc1)C(N)=O (centres undefined) | 8 | 2 | 28* | 12 | 5 | .
CN1/C(=C\C(=O)COc2ccc3c(c2)OCO3)C(C)(C)c2ccccc21 | 3 | 5 | 0 | 62* | 64* | .
O=S1(=O)N=C(N2CCN(Cc3ccccc3)CC2)c2ccccc21 | 2 | 5 | 9 | 60* | -4 | -1
CCOC(=O)c1cc(C)n(-c2ccccc2)c1C | . | . | -11 | 0 | -4 | -2
CC(C)NC(=O)CN1CCN(C(=O)c2ccc3oc(CCCc4ccccc4)nc3c2)CC1 | . | . | 6 | . | . | .
COc1ccc2cc(S(=O)(=O)NCc3cccnc3)ccc2c1 | . | . | 1 | . | . | .
CC(=O)N1CCN(C2c3cccc4cccc(c34)C2NS(=O)(=O)c2ccccc2)CC1 (centres undefined) | -10 | 4 | 3 | 0 | 2 | -1
C=CCOc1ccccc1CN(C(=O)CCl)c1ccc2c(c1)OCO2 | . | . | 2 | . | . | .
COc1cc(C(=O)Nc2ccc3c(c2)N(C(=O)CN2CCN(C)CC2)c2ccccc2CC3)cc(OC)c1OC | . | . | 6 | 0 | -3 | 0
OCCN(CCO)CC(O)COc1ccc(C23CC4CC(CC(C4)C2)C3)cc1 (centres undefined) | 53* | 2 | -7 | 6 | -3 | 0
CCCCC(=O)NC(c1ccc(N(CC)CC)cc1)c1ccc2cccnc2c1O (centres undefined) | . | . | 11 | . | . | .
CCO[C@H]1OC(C(=O)NCc2nc3ccccc3[nH]2)=C[C@@H](c2ccccc2)[C@@H]1CCCO | 8 | 3 | -4 | 4 | -6 | -2
N=c1c(S(=O)(=O)c2ccc(Cl)cc2)cc2c(=O)n3ccccc3nc2n1C1CCCC1 | . | . | -3 | . | . | .
Cc1cc(C)nc(-n2nc(C)cc2NC(=O)CN2CCCC2)n1 | 2 | 4 | 2 | 10 | 2 | -1
CCCCC[n+]1cccc2c3ccccc3ccc21 | 16 | 4 | 14 | 77* | 100* | 3
CC1(C)CC(=O)C(C(C2=C(O)CC(C)(C)CC2=O)c2ccc(O)c([N+](=O)[O-])c2)=C(O)C1 | -18 | 3 | -5 | 94* | 3 | 0
